Results: PubChem BioAssay
Inconclusive results are not listed.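 Rule for the calls, unless noted: active = growth inhibition above 25% in both replicates, a cutoff set 3 SD above the mean; inconclusive = above 25% in only one replicate; inactive = the rest.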

Assays:
[1] = OD615 S. cerevisiae growth inhibition, permissive medium, pilot counter-assay, permissive growth control for S. cerevisiae lifespan shortening project (AID 705); settings: OD615, 24 h, at 10 µM, stronger effect = higher value
Procedure, shortened: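 Material: engineered DeaD yeast; Compound: one dose 10 µM, DMSO 0.25% final; Detection: absorbance (optical density) at 615 nm; Buffer or medium: permissive raffinose/galactose medium; Timing: 24 h exposure, 30 °C.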

[2] = Restrictive medium S. cerevisiae growth inhibition, OD615, pilot screen of yeast lifespan reduction project, restrictive growth control (AID 706;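 active = growth inhibition above a set limit, 3 SD over mean compound inhibition, in both replicates, cut at about 43% in these data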;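 note: modified DeaD lifespan yeast strain shifted to restrictive glucose medium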); settings: OD615, 48 h, at 10 µM, stronger effect = higher value
Procedure, shortened: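 Buffer or medium: restrictive glucose medium (CSMM-D); test system: modified S. cerevisiae; doses: single dose of 10 µM compound final, 0.25% DMSO; schedule: 48 h compound exposure at 30 °C; detection: absorbance (optical density) measured at 615 nm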

[3] = viability gain of MRP-1-high H69AR cells under doxorubicin, pilot screen, MRP-1 activator project, CellTiter-Glo, duplicate (AID 807;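 active = viability increase at or above a cutoff of the median across tested compounds plus 3 SD, cut at about 8.5% in these data, passing the limit was not always enough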;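 note: compound pretreatment 18-22 h then 72 h combined with doxorubicin; 0% = doxorubicin alone and 100% = vehicle without doxorubicin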); settings: H69AR viability with doxorubicin, CellTiter-Glo luminescence; at 10 µM; stronger effect = higher value
[4] = growth suppression of beta-catenin knockout HCT116, pilot screen, human colon tumor cells (AID 823;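 active = cell viability at or below a set limit in both duplicate runs, the limit being the all-compound median minus 4 SD, cut at about 23% in these data, passing the limit was not always enough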;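 note: 0% = wells killed by 20 µM Hyamine and 100% = untreated DMSO cell wells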); settings: CellTiter-Glo, 60 h, at 10 µM, stronger effect = lower value
[5] = growth suppression of PTEN-deleted HCT116, pilot screen, cell-based, HCT116 clonal line, CellTiter-Glo (AID 824;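 active = viability at or below 27.92% in each of two runs, the all-compound median minus 4 SD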;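 note: 0% = 20 µM Hyamine control and 100% = vehicle cell control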); settings: 60 h, at 10 µM, stronger effect = lower value
[6] = inhibitors of the yeast RAM network, pilot screen, dse1pr::URA3 reporter, 5-FOA selection (AID 869;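 active = inhibition over a set limit, the all-compound mean plus 3 SD, in both replicate runs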;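 note: 0% = DMSO wells with no growth and 100% = 10 µM 1-NA-PP1 with full growth; RAM network block rescues cells from 5-FOA so hits raise OD615 growth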); settings: S. cerevisiae dse1pr::URA3 5-FOA growth, OD615, 2 d; at 10 µM; stronger effect = higher value; strain carries analog-sensitive mutant Cbk1 kinase
[7] = RAM signaling pathway blockade in yeast – S. cerevisiae, Pdr1DBD-CYC8 efflux-inhibited sensitized strain, primary screen (AID 1298;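 active = RAM network inhibition above 8.4% in each of two replicates, 3 SD over the compound average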;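 note: 0% = DMSO untreated cells without growth and 100% = 10 µM 1-NA-PP1 full growth; higher means more yeast growth rescued from 5-FOA killing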); settings: S. cerevisiae cbk1-as DSE1-URA3 strain, 5-FOA growth OD615, 2 d; at 50 µM; stronger effect = higher value

COCCCN(C(=O)Nc1ccc(C)c(C)c1)C(C)c1ccccn1 (stereo not drawn)
inactive: growth inhibition [1] 2.01% | growth inhibition [2] 11.8% | viability increase [3] -1.65% | viability [4] 102% | viability [5] 89.8% | inhibition [6] 2.15% | RAM network inhibition [7] 5.96%

COc1ccc(Nc2cc(C)nc3nc(C)nn23)cc1Cl
inactive: growth inhibition [1] 0.45% | growth inhibition [2] 13.4% | viability increase [3] -3.91% | viability [4] 101% | viability [5] 93.5% | inhibition [6] -0.465% | RAM network inhibition [7] -0.01%

CCOC(=O)c1c2n(c3c(NCc4ccccc4)ncnc13)CCCC2
inactive: growth inhibition [1] -11.4% | growth inhibition [2] -10.9% | viability increase [3] -7.91% | viability [4] 83.6% | viability [5] 78.7% | inhibition [6] 1.23% | RAM network inhibition [7] 2.51%

Clc1ccc(CSc2nnc(-c3cccnc3)n2Cc2ccco2)c(Cl)c1
inactive: growth inhibition [1] 1.24% | growth inhibition [2] 34.1% | viability increase [3] -3.29% | viability [4] 87.3% | viability [5] 88.2% | inhibition [6] 2.67% | RAM network inhibition [7] 11.6%

CCC(C)[C@@H](C(=O)Nc1ccc(OC)c(OC)c1)N1Cc2ccccc2C1=O (stereo partly drawn)
inactive: growth inhibition [1] -13.5% | growth inhibition [2] -13.6% | viability increase [3] -2.11% | viability [4] 91.8% | viability [5] 82.8% | inhibition [6] 2.65% | RAM network inhibition [7] 2.81%

O=C(Cn1cnc2c(nnn2-c2cccc(Cl)c2)c1=O)N1CCOCC1
inactive: growth inhibition [1] -0.49% | growth inhibition [2] -4.46% | viability increase [3] -0.35% | viability [4] 92.5% | viability [5] 96.4% | inhibition [6] 1.79% | RAM network inhibition [7] 1.56%

Cn1ccnc1-c1nc2ccccc2[nH]c1=O
inactive: growth inhibition [1] -6.04% | growth inhibition [2] -15.6% | viability increase [3] -1.95% | viability [4] 101% | viability [5] 95.5% | inhibition [6] -0.695% | RAM network inhibition [7] -0.73%

Cc1ccc(C)c2c1sc(=NC(=O)CN1C(=O)CCC1=O)n2C
inactive: growth inhibition [1] -15% | growth inhibition [2] -2.54% | viability increase [3] -1.69% | viability [4] 88% | viability [5] 83.2% | inhibition [6] 2.84% | RAM network inhibition [7] 5.96%

COCCN(C(=O)Nc1ccccc1)C(C)c1cccnc1 (stereo not drawn)
inactive: growth inhibition [1] 9.6% | growth inhibition [2] -1.42% | viability increase [3] -2.41% | viability [4] 93.5% | viability [5] 97.5% | inhibition [6] 1.54% | RAM network inhibition [7] -1.08%

Cc1ccc2cc(-c3noc(C4CCCO4)n3)c(=O)[nH]c2c1 (stereo not drawn)
inactive: growth inhibition [1] -12.5% | growth inhibition [2] -7.12% | viability increase [3] -0.44% | viability [4] 108% | viability [5] 100% | inhibition [6] 0.82% | RAM network inhibition [7] 4.44%

COC(=O)c1ccccc1NC(=O)C1CCCN(c2nnc(-n3cccc3)s2)C1 (stereo not drawn)
inactive: growth inhibition [1] -1.67% | growth inhibition [2] 4.77% | viability increase [3] -2.28% | viability [4] 86.2% | viability [5] 82.2% | inhibition [6] 1.65% | RAM network inhibition [7] 8.61%

CC(=O)NC(C)(C)C1CC=C(C)/C(=N\O)C1 (stereo not drawn)
inactive: growth inhibition [1] -3.7% | growth inhibition [2] -1.12% | viability increase [3] -0.02% | viability [4] 104% | viability [5] 101% | inhibition [6] 1.36% | RAM network inhibition [7] -0.78%

CC(=O)c1ccc(-n2nncc2C)cc1
inactive: growth inhibition [1] -4.02% | growth inhibition [2] -11.6% | viability increase [3] -3.63% | viability [4] 108% | viability [5] 95.6% | inhibition [6] 0.965% | RAM network inhibition [7] 2.75%

O=C(Oc1ccc2c(=O)c(Cl)coc2c1)c1ccncc1
inactive: growth inhibition [1] -0.185% | growth inhibition [2] 7.12% | viability increase [3] -4.3% | viability [4] 90.4% | viability [5] 99.2% | inhibition [6] 0.015% | RAM network inhibition [7] -0.99%

Cc1cc(C)nc(SCC(=O)Nc2ccc(S(=O)(=O)Nc3onc(C)c3C)cc2)n1
inactive: growth inhibition [1] -5.04% | growth inhibition [2] 14% | viability increase [3] 0.95% | viability [4] 109% | viability [5] 101% | inhibition [6] 0.88% | RAM network inhibition [7] -1.62%

CCN(c1ccccc1)c1cc(C)nc2nc(C)nn12
inactive: growth inhibition [1] -17% | growth inhibition [2] -3.25% | viability increase [3] -3.84% | viability [4] 106% | viability [5] 96.7% | inhibition [6] 1.6% | RAM network inhibition [7] 4.74%

CC(=O)C1C(c2ccccc2Cl)NC(=O)NC1(O)C(F)(F)F (stereo not drawn)
inactive: growth inhibition [1] -3.3% | growth inhibition [2] -12.1% | viability increase [3] -0.31% | viability [4] 112% | viability [5] 102% | inhibition [6] 1.93% | RAM network inhibition [7] -0.82%

O=C(Nc1ccccc1Cl)c1ccc2c(c1)N(Cc1ccc(F)cc1)C(=O)CS2=O (stereo not drawn)
inactive: growth inhibition [1] -5.36% | growth inhibition [2] -7.24% | viability increase [3] 1.1% | viability [4] 83.3% | viability [5] 72.5% | inhibition [6] 3.9% | RAM network inhibition [7] 3.95%

CC1CCCC(C)N1C(=O)Cn1c(=O)sc2ccccc21 (stereo not drawn)
inactive: growth inhibition [1] -4.41% | growth inhibition [2] 8.62% | viability increase [3] -3.08% | viability [4] 97.8% | viability [5] 90.6% | inhibition [6] 0.87% | RAM network inhibition [7] 4.18%

CCOC(=O)c1cnc2ccc(C(=O)OC)cc2c1NCCN1CCOCC1
inactive: growth inhibition [1] -6.57% | growth inhibition [2] -2.95% | viability increase [3] -4.73% | viability [4] 86.6% | viability [5] 92.1% | inhibition [6] 2.41% | RAM network inhibition [7] 2.6%

COc1ccc(C)cc1Nc1cc(C)nc2nc(C)nn12
inactive: growth inhibition [1] -8.41% | growth inhibition [2] 1.49% | viability increase [3] -4.98% | viability [4] 64.4% | viability [5] 57.3% | inhibition [6] 1.47% | RAM network inhibition [7] 0.57%

CCC1(C)OC(=O)N2CCc3c(C)[nH]c4c(C)ccc(c34)C21C (stereo not drawn)
inactive: growth inhibition [1] -14.7% | growth inhibition [2] -17.8% | viability increase [3] -1.6% | viability [4] 95.9% | viability [5] 91.3% | inhibition [6] 2.15% | RAM network inhibition [7] 1.06%

CCOc1ccc2nc(N3CCC(C(=O)Nc4nnc(CC)s4)CC3)sc2c1
inactive: growth inhibition [1] -13.1% | growth inhibition [2] -21.7% | viability increase [3] -0.45% | viability [4] 95.8% | viability [5] 95.1% | inhibition [6] 2.67% | RAM network inhibition [7] 6.98%

CN(C)CCN(Cc1ccccc1)c1ccnc(N(C)C)c1C#N
inactive: growth inhibition [1] -13.2% | growth inhibition [2] -17.6% | viability increase [3] -4.22% | viability [4] 85.2% | viability [5] 89.5% | inhibition [6] 1.11% | RAM network inhibition [7] 2.08%
